For one experiment, the target named is T1, PLK4 (Homo sapiens, UniProt O00444).
T1 sequence (O00444 1-970): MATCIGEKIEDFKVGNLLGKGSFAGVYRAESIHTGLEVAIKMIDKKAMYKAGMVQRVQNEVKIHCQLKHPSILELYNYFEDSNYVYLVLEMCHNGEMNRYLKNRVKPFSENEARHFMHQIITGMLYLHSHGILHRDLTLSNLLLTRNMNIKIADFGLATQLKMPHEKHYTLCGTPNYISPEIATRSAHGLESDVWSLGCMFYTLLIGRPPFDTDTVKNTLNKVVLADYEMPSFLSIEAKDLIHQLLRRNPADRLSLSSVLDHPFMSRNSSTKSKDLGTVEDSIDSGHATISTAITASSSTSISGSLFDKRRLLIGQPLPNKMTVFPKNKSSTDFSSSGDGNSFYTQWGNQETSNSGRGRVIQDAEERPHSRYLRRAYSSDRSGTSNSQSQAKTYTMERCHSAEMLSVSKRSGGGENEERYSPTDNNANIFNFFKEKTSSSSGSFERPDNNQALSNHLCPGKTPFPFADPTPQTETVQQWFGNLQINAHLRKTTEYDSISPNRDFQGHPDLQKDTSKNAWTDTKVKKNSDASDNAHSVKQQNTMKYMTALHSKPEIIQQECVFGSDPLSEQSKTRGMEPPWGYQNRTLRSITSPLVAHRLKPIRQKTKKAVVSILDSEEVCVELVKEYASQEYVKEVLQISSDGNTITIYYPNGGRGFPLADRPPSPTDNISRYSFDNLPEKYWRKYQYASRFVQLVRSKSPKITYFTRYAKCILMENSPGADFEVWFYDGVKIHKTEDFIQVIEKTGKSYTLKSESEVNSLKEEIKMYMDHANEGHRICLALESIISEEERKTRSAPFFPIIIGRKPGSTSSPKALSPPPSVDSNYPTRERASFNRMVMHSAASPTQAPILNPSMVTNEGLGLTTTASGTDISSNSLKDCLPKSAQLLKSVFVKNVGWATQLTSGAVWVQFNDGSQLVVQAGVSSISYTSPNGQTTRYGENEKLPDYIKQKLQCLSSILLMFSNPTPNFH
The experiment in a line: in vitro ATP-site competition binding assay, panel of 402 kinases. Conditions: 10 μM inhibitor.

For the next experiment, the system named is p21 expression. The experiment in a line: p21 expression in MEF cells, western blot. Format: cell-based. Conditions: 5 μM, 16 hours. The procedure, abridged:
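Pml+/+ and Pml−/− MEFs were treated with or without test compound (5 μM) for 16 hr. Lysates were western-blotted with anti-p21 antibody. p21 was quantified by densitometry, normalised to GAPDH, and expressed relative to untreated Pml+/+ cells (set to 1). n = 5; Student's t test.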

A further experiment has as its target T2, TNK1 (Homo sapiens, UniProt Q13470).
T2 sequence (Q13470 1-666): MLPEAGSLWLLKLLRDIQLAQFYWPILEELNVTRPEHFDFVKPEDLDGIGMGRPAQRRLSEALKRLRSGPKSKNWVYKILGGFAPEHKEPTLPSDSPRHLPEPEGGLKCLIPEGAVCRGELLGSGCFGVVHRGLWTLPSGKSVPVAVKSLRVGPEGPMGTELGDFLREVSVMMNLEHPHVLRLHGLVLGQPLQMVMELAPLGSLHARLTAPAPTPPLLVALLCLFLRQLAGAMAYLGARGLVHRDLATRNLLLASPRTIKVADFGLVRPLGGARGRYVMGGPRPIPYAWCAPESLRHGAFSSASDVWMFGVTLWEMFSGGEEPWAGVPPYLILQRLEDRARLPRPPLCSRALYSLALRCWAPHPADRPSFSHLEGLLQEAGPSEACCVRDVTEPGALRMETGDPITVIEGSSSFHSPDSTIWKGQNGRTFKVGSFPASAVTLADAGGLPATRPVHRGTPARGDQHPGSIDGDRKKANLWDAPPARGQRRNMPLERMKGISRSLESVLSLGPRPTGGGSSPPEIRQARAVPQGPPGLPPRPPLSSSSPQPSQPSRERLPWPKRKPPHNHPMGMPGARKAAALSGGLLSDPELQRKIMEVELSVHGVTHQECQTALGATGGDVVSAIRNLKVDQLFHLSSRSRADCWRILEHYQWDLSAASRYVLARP
As to the kind of experiment: in vitro ATP-site competition binding assay, panel of 402 kinases. To be noted: 10 μM inhibitor.

A further experiment has as its target T3, DCAMKL1 (Homo sapiens, UniProt O15075).
T3 sequence (O15075 1-740): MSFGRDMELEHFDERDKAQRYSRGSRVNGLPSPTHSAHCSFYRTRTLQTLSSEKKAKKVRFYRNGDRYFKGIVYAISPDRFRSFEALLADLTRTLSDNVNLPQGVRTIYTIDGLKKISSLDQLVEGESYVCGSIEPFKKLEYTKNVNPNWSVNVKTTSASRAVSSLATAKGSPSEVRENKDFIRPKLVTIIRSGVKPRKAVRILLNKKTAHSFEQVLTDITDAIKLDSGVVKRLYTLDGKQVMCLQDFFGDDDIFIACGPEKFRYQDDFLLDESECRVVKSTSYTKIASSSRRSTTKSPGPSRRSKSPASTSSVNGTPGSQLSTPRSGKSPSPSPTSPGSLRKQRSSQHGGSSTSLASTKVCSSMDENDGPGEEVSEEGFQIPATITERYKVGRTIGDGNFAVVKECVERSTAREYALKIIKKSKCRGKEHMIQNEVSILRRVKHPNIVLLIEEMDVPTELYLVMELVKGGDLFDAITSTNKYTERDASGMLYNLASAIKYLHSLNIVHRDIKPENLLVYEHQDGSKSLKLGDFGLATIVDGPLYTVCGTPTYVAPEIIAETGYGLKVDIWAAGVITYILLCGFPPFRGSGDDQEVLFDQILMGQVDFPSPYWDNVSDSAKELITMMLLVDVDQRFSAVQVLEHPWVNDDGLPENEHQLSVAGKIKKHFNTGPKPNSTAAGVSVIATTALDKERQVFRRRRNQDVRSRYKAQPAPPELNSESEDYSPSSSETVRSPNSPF
Described as above. To be noted: 10 μM inhibitor.

A further experiment has as its system ERK1/2. As to the kind of experiment: EGF-induced ERK1/2 activation in HeLa cells. Format: cell-based, human. Conditions: 1 μM compound for one hour, EGF 17 min.

The structures appear in SMILES notation.

`CCOc1cc(N2CCC(O)CC2)ccc1Nc1ncc2c(n1)N(C)c1ccccc1C(=O)N2C` [XMD8-92]: the “displacement by XMD8-92” value on PLK4, on TNK1 and at DCAMKL1 was “greater than 90%” in each case. The p21 expression result in the experiment on p21 expression (Pml+/+ MEF cells) is recorded as “significantly induced”. Moreover, the “induction of p21 in PML null cells” value in the experiment with p21 expression (Pml-/- MEF cells) was “substantially reduced”. In addition, the “Growth factor-induced activation of cellular ERK1/2” value with ERK1/2 is recorded as “but not the structurally similar ERK1/2”.
